Screening results deposited in PubChem by several laboratories.
DNA FID counter – compounds displacing fluorescent DNA intercalator, primary screen, artefact control for HCV NS3 helicase inhibitor project, biochemical, FID fluorescence; DNA fluorescent intercalator displacement; inhibition, % at 7.9 µM; 0.17% of 290,000 active; AID 1845, 2009; in the data active = inhibition above about 37%;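 also: 0% = vehicle and 100% = reference compound; higher means more ethidium bromide displaced from hairpin DNA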
Kir21 block – inhibitors of mouse Kir2.1 inward-rectifier potassium channel. HEK293-Kir2.1, FluxOR thallium flux fluorescence; hits give low values. 0.85% of 310,000 active. B-score at 10 µM;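 active = fluorescence ratio B-score at or below minus 3 SD of library scores, with starting-brightness B-score within 2 SD, cut at about -4.2 in these data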;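 also: channel flux triggered by added potassium and thallium sulfate stimulus; B-score of peak minus minimum fluorescence over baseline after thallium stimulus; more negative B-score means stronger Kir2.1 block with less thallium influx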
SR-BI DiI inh – inhibitors of SR-BI mediated HDL lipid uptake, primary screen, ldlA[mSR-BI] cells, fluorescence, single point; inhibition, % at 12.5 µM; Scavenger receptor class B member 1 (Mus musculus), Q61009; ldlA[mSR-BI] CHO cells, DiI-HDL uptake fluorescence, 3 h; 0.96% of 320,000 active;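 active = mean replicate inhibition of at least 70% and a set share of replicates each scoring 70 or more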;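 also: 0% = median of neutral control wells and 100% = median of positive control wells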
TMEM16A act – TMEM16A chloride channel activators or potentiators, primary screen, cell-based, HTS; 0.3% of 340,000 active; B-score at 10 µM; HEK293 TMEM16A/YFP-H148Q/I152L, iodide quench fluorescence; hits give low values; Anoctamin-1 (Mus musculus), Q8BHY3;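 active = fluorescence-ratio B-score plate-corrected deviation score at least 3 library SD below zero, with starting fluorescence score within 5 deviations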;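 also: channel opened by trigger with iodide after compound preincubation; score built on the fluorescence ratio of max minus min over baseline; more negative score means more quench and so TMEM16A activation or potentiation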
SR-BI uptake up – activators of SR-BI mediated DiI-HDL uptake, primary screen, ldlA[mSR-BI] CHO cells, DiI fluorescence; 3 h; 100 = double the neutral-control signal; 0.096% of 320,000 active; activation, % at 12.5 µM;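 active = mean replicate activation of at least 60% and every replicate at or above 60%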;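 also: 0% = median plate neutral-control signal and 100% = twice that signal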
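Assay system: LDL receptor-deficient CHO ldlA cells overexpressing murine SR-BI / Medium: BSA-supplemented, HEPES-buffered Ham's F12, pH 7.4 / Probe or stimulus: DiI-labelled HDL at 10 µg/mL final / Timing: compound with DiI-HDL co-incubation, 3 h at 37 °C / Technique: bottom-read cell fluorescence after medium removal, ex 550/em 595 nm / Measure: HDL uptake via cellular fluorescence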
TMEM16A inh – TMEM16A chloride channel inhibitors, primary screen, cell-based, HTS; normalized B-score (activity score, 25-100; higher = stronger inhibition) at 10 µM; AID 588511, 2011; HEK293 TMEM16A/YFP iodide influx fluorescence, ionomycin; 1.2% of 310,000 active; Anoctamin-1 (Mus musculus), Q8BHY3;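 active = ratio plate-corrected score three or more library SD toward inhibition, starting fluorescence score within five deviations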;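 also: score derived from kinetic fluorescence span divided by baseline fluorescence per well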
TMEM16A reconf – TMEM16A chloride channel inhibitors, confirmation, cell-based, re-confirmation | HEK293 TMEM16A/YFP-H148Q, iodide quench fluorescence; ionomycin added to raise cell calcium | shares compounds with TMEM16A inh | 39% of 2,300 active | inhibition, % at 10 µM;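 active = mean duplicate percent inhibition, scaled so buffer wells are 0 and the reference blocker 100, over three buffer SD above buffer mean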
TMEM16A Ca cntr – calcium mobilization in TMEM16A/YFP HEK293 cells, confirmation, counter-screen for TMEM16A inhibitor project; shares compounds with TMEM16A inh; Fluo4 calcium mobilization; calcium response (% of ionomycin), % at 10 µM; 2% of 2,300 active; AID 652231, 2013;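 active = duplicate-averaged calcium signal over 20% of the ionomycin maximum, relative to buffer baseline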;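 also: each well's signal is peak minus trough fluorescence divided by its pre-addition baseline; 0% = buffer wells and 100% = ionomycin wells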
Parental YFP cnt – iodide YFP quench changes in parental YFP-HEK293, counter-screen for TMEM16A inhibitor project, cell-based. shares compounds with TMEM16A inh. ionomycin. YFP ratio F(max-min)/F0 at 10 µM. 2,300 tested, under 10 active;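 active = yellow fluorescent protein signal ratio exceeding the buffer control mean by over 5 SD of those controls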;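 also: ratio is mean of duplicate wells from kinetic YFP trace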
ClC-1 inh – ClC-1 chloride channel inhibition, selectivity assay for TMEM16A inhibitor project, cell-based, voltage-dependent ClC-1; shares compounds with TMEM16A inh; CHO ClC-1-YFP, iodide influx fluorescence quench; iodide control reads 0, buffer control 100; ratio percent, % at 10 µM; 2,300 tested, under 10 active; AID 652236, 2013;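 active = duplicate-mean ratio percent above the mean of iodide-only control wells, which defines zero, plus 5 of their SD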;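 also: higher percent means stronger block of ClC-1 iodide influx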
* = called active by the depositor; i = inactive; ? = inconclusive; nt = no result shown. An excerpt weighted towards active compounds, which were near 3% of everything screened.

SMILES	DNA FID counter	Kir21 block	SR-BI DiI inh	TMEM16A act	SR-BI uptake up	TMEM16A inh	TMEM16A reconf	TMEM16A Ca cntr	Parental YFP cnt	ClC-1 inh
O=C(COc1ccc(Br)cc1)c1ccc2c(c1)CCCC2	0	0.65	-13	i	13	25*	i	i	-0.92	-16
CSCCC(NC(=O)c1ccccc1Cl)C(=O)N1CCCCC1 (stereo unspecified)	nt	nt	-7	i	7	nt	nt	nt	nt	nt
CC(C)n1nnnc1SCC(=O)N1CCN(Cc2ccc3c(c2)OCCO3)CC1	nt	nt	-4	i	4	nt	nt	nt	nt	nt
Cc1cc(N/N=C/c2ccccc2Cl)nc(NCc2ccccc2)n1	4	-2.2	14	i	-14	i	i	i	-1.1	-10
CCOc1ccc(-c2c(=O)n(OCc3ccccn3)c3ccccc3[n+]2[O-])cc1	-8	0.04	-3	i	3	25*	i	i	-1.1	-4
CCOC(=O)c1c(-c2ccccc2)csc1NC(=O)CSc1nc(N)cc(N)n1	-6	-1.6	7	i	-7	25*	30%*	i	-0.85	-5
COc1ccc(/C=C2\COc3ccccc3C2=O)cc1OC	-18	-1.9	-13	i	13	i	nt	nt	nt	nt
COc1cc(NC(=O)c2ccccc2)ccc1NC(=O)c1cc2ccccc2o1	-5	-0.8	49	i	-49	i	nt	nt	nt	nt
O=C1CC(c2ccc(O)c(O)c2)Oc2c1ccc(O)c2O (stereo unspecified)	nt	nt	16	i	-16	i	nt	nt	nt	nt
CCOC(=O)c1sc(NC(=O)CSc2nc3c(cc2C#N)CCCCCC3)c(C#N)c1C	2	-0.53	75*	i	-75	100*	i	i	-1.5	-6
CCCSc1oc(-c2ccco2)nc1S(=O)(=O)c1ccc(C)cc1	-34	-0.02	-8	i	8	25*	i	i	-1	-10
O=C(COC(=O)Cn1cnc2ccccc21)Nc1ccc(OC(F)F)cc1	nt	nt	-6	i	6	nt	nt	nt	nt	nt
CC(C)(C)C(=O)NC(NC(=S)Nc1sc2c(c1C#N)CCCC2)C(Cl)(Cl)Cl (stereo unspecified)	-3	-0.11	24	i	-24	100*	34%*	i	-1.2	-10
COc1ccc(C2CC(=O)CCN2S(=O)(=O)c2ccc(C)cc2)cc1 (stereo unspecified)	nt	nt	6	nt	-6	nt	nt	nt	nt	nt
O=C(NCCSCc1ccco1)Nc1cc(Cl)cc(Cl)c1	0	0.1	23	i	-23	100*	34%*	i	-0.96	-20
Cc1ccc(Cn2ccsc2=NC(=O)CCl)cc1	-10	-0.33	-12	i	12	i	nt	nt	nt	nt
C[C@H](O)C(=O)C1=Nc2c(nc(N)[nH]c2=O)NC1	nt	nt	-1	i	1	i	37%*	89%*	-0.53	-2
N#Cc1c(-c2ccccc2)nc(SCc2cccc(Cl)c2)[nH]c1=O	8	1.1	-16	i	16	100*	83%*	i	-0.99	-19
CC(=O)Nc1nnc(S(=O)(=O)N2CCN(c3ccc([N+](=O)[O-])cc3Cl)CC2)s1	8	-0.34	-2	i	2	i	nt	nt	nt	nt
C/C(=N\NC(=O)C1(C)CC1(Br)Br)c1cccc(NC(=O)c2ccc(C)o2)c1 (stereo unspecified)	-34	-1.6	23	i	-23	25*	i	i	-1.1	-6
CC(C)CN(C(=O)CCC1CCCCC1)c1c(N)n(CC(C)C)c(=O)[nH]c1=O	nt	nt	-17	i	17	nt	nt	nt	nt	nt
N#CC1(Cc2ccc([N+](=O)[O-])cc2)c2ccccc2C=CN1C(=O)c1ccccc1 (stereo unspecified)	-3	0.42	38	i	-38	i	nt	nt	nt	nt
Oc1c(Br)cc(Br)cc1CNc1ccc(F)cc1	-7	0.55	-6	i	6	i	nt	nt	nt	nt
CC(C)(C)NC1=CC(=O)OC12CCCCC2	0	-0.91	-15	i	15	i	i	i	-0.9	0
CCN(CC)CCCNC(=O)c1oc2ccc(S(=O)(=O)N3CC(C)CC(C)C3)cc2c1C (stereo unspecified)	22	0.68	-2	i	2	i	nt	nt	nt	nt
SMILES	DNA FID counter	Kir21 block	SR-BI DiI inh	TMEM16A act	SR-BI uptake up	TMEM16A inh	TMEM16A reconf	TMEM16A Ca cntr	Parental YFP cnt	ClC-1 inh
COc1cc(NS(=O)(=O)c2ccc(N/C=C(\C#N)c3nc4cc(Cl)ccc4o3)cc2)nc(OC)n1	-18	0.21	17	i	-17	100*	i	i	-0.97	-18
Cc1ccc([C@@H]2CC=C(C(=O)O)[C@H](c3ccc(Cl)cc3)N2S(=O)(=O)c2ccc(C)cc2)cc1	nt	nt	-14	i	14	25*	16%*	i	-1	-3
O=C(NCc1cccnc1)c1cccc(S(=O)(=O)NCc2ccccc2)c1	nt	-1.2	-8	i	8	i	nt	nt	nt	nt
COCC1CCN(C(=O)c2cc(COc3ccc4ncccc4c3)on2)CC1	-14	-1.6	7	i	-7	25*	32%*	i	-0.89	-13
O=c1c2ccccc2c(C=Nc2cccc(O)c2)c(O)n1-c1ccc2c(c1)OCO2	-3	-0.15	?	i	-70	25*	i	i	-1.3	3
O=C(COC(=O)c1ccc(O)cc1)Nc1cc(C(F)(F)F)ccc1Cl	-5	-2.9	24	i	-24	i	nt	nt	nt	nt
Cc1ccc(-c2nn3c(C)nnc3s2)cc1N	3	-0.03	4	i	-4	100*	i	i	-1.2	-10
COc1ccc(CC(=O)Nc2nc(-c3ccc(OC)c(OC)c3)cs2)cc1OC	-41	0.57	62	i	-62	25*	35%*	i	-0.91	-2
